Data taken from ChEMBL document CHEMBL1932971, “Synthesis of uriedo and thiouriedo derivatives of peptide conjugated heterocycles - A new class of promising antimicrobials” (2012).
Converted amounts (≈) assume the structure as drawn. Numbered stars: 1 amine (or outer) side, 2 acyl side, 3 side chain; on linkers, the order of the positions; unused ones are H or OH. Peptide text beside a SMILES is read from it. * marks the point of attachment. Piperazinyl(4-(2,3-Cl2Ph)) = Clc1cccc(N2CCN(*)CC2)c1Cl; Thiocarbamoyl(N-4-ClPh) = S=C(Nc1ccc(Cl)cc1)*; Thiocarbamoyl(4-MeOPh) = COc1ccc(NC(=S)*)cc1; X1 = Fc1ccc2c(C3CCN(*)CC3)noc2c1; NH(2-F-phenyl) = Fc1ccccc1N*; CO = O=C([*:1])[*:2]; OcHex = C1CCC(O*)CC1

Tests used:
Type in all cases: functional
Xanthomonas oryzae [1] = assay: Antibacterial activity against Xanthomonas oryzae at 30 ug/ml after 24 hrs by agar well diffusion method; conditions: read-out: DIZ
Aspergillus niger [2] = assay: Antifungal activity against Aspergillus niger at 30 ug/ml after 72 hrs by agar well diffusion method; conditions: read-out: DIZ
Procedure, shortened: (§1)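 Fungal well diffusion. Inocula were subcultured in nutrient broth for one day, then spread on solidified medium. Compounds were made as a 1 mg/mL DMSO stock and diluted to 30 µg/mL final. Each 6 mm well got 0.1 mL. Controls were bavistin (reference) and DMSO (negative). Plates stood for 3 days at room temperature. Inhibition zone was measured in mm as the mean of three determinations.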

Aspergillus niger [3] = assay: Ratio of bavistin MIC to compound MIC for Aspergillus niger after 72 hrs by microdilution method
Fusarium oxysporum [4] = assay: Ratio of bavistin MIC to compound MIC for Fusarium oxysporum after 72 hrs by microdilution method
Aspergillus flavus [5] = assay: Antifungal activity against Aspergillus flavus after 72 hrs by microdilution method
Aspergillus niger [6] = assay: Antifungal activity against Aspergillus niger after 72 hrs by microdilution method
Staphylococcus aureus [7] = assay: Antibacterial activity against coagulase-positive Staphylococcus aureus at 30 ug/ml after 24 hrs by agar well diffusion method; conditions: read-out: DIZ
Procedure, shortened: (§2)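 Agar well diffusion. Inocula were grown in nutrient broth at 37 °C for 24 h, then subcultured in nutrient broth at room temperature. Compounds were made as a 1 mg/mL DMSO stock and diluted to 30 µg/mL final. Nutrient agar plates were spread-inoculated and 6 mm wells each got 0.1 mL. Controls were amoxicillin (reference) and DMSO (negative). Incubation was 24 h at 37 °C. Inhibition zone was measured in mm as the mean of three determinations.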

Fusarium oxysporum [8] = assay: Antifungal activity against Fusarium oxysporum after 72 hrs by microdilution method
Aspergillus flavus [9] = assay: Ratio of bavistin MIC to compound MIC for Aspergillus flavus after 72 hrs by microdilution method
Escherichia coli [10] = assay: Antibacterial activity against Escherichia coli at 30 ug/ml after 24 hrs by agar well diffusion method; conditions: read-out: DIZ; procedure, shortened: as §2
Klebsiella pneumoniae [11] = assay: Antibacterial activity against Klebsiella pneumoniae at 30 ug/ml after 24 hrs by agar well diffusion method; conditions: read-out: DIZ; procedure, shortened: as §2
Fusarium oxysporum [12] = assay: Antifungal activity against Fusarium oxysporum at 30 ug/ml after 72 hrs by agar well diffusion method; conditions: read-out: DIZ; procedure, shortened: as §1
Aspergillus flavus [13] = assay: Antifungal activity against Aspergillus flavus at 30 ug/ml after 72 hrs by agar well diffusion method; conditions: read-out: DIZ; procedure, shortened: as §1
Staphylococcus aureus [14] = assay: Antibacterial activity against coagulase-positive Staphylococcus aureus after 24 hrs by microdilution method
Xanthomonas oryzae [15] = assay: Antibacterial activity against Xanthomonas oryzae after 24 hrs by microdilution method
Klebsiella pneumoniae [16] = assay: Antibacterial activity against Klebsiella pneumoniae after 24 hrs by microdilution method
Escherichia coli [17] = assay: Antibacterial activity against Escherichia coli after 24 hrs by microdilution method

Row | SMILES | zone of inhibition at 30 µg/mL (Xanthomonas oryzae [1]) [mm] | zone of inhibition at 30 µg/mL (Aspergillus niger [2]) [mm] | Ratio (Aspergillus niger [3]) | Ratio (Fusarium oxysporum [4]) | MIC (Aspergillus flavus [5]) [µg/mL] | MIC (Aspergillus niger [6]) [µg/mL] | zone of inhibition at 30 µg/mL (Staphylococcus aureus [7]) [mm] | MIC (Fusarium oxysporum [8]) [µg/mL] | Ratio (Aspergillus flavus [9]) | zone of inhibition at 30 µg/mL (Escherichia coli [10]) [mm] | zone of inhibition at 30 µg/mL (Klebsiella pneumoniae [11]) [mm] | zone of inhibition at 30 µg/mL (Fusarium oxysporum [12]) [mm] | zone of inhibition at 30 µg/mL (Aspergillus flavus [13]) [mm] | MIC (Staphylococcus aureus [14]) [µg/mL] | MIC (Xanthomonas oryzae [15]) [µg/mL] | MIC (Klebsiella pneumoniae [16]) [µg/mL] | MIC (Escherichia coli [17]) [µg/mL]
1 | CC(C)[C@H](NC(=O)CNC(=O)[C@@H]1CCCN1C(=O)[C@H](Cc1ccccc1)NC(=O)CNC(=O)[C@H](CCC(=O)OC1CCCCC1)NC(=O)CNC(=O)Nc1ccccc1F)C(=O)NCC(=O)N[C@H](C(=O)N1CCC[C@H]1C(=O)NCC(=O)N[C@H](C(=O)NCC(=O)N[C@@H](Cc1ccccc1)C(=O)N1CCC[C@H]1C(=O)NCC(=O)N[C@@H](Cc1ccccc1)C(=O)NCC(=O)N[C@@H](Cc1ccccc1)C(=O)N1CCC[C@H]1C(=O)NCC(=O)N[C@H](C(=O)NCC(=O)N[C@H](C(=O)N1CCC[C@H]1C(=O)NCC(=O)N[C@H](C(=O)NCC(=O)N[C@@H](Cc1ccccc1)C(=O)N1CCC[C@H]1C(=O)N1CCN(c2cccc(Cl)c2Cl)CC1)C(C)C)C(C)C)C(C)C)C(C)C)C(C)C ({NH(2-F-phenyl)-CO}-GE(OcHex)GFPGVGVPGVGFPGFGFPGVGVPGVGFP-{Piperazinyl(4-(2,3-Cl2Ph))}) | 19 | 48 | 10 | 10 | 1.75 (≈ 0.551 µM) | 2 (≈ 0.629 µM) | 20 | 2 (≈ 0.629 µM) | 10 | 22 | 21 | 43 | 42 | – | – | – | –
2 | CC(C)[C@H](NC(=O)CNC(=O)[C@@H]1CCCN1C(=O)[C@H](Cc1ccccc1)NC(=O)CNC(=O)[C@H](CCC(=O)OC1CCCCC1)NC(=O)CNC(=O)Nc1ccccc1F)C(=O)NCC(=O)N[C@H](C(=O)N1CCC[C@H]1C(=O)NCC(=O)N[C@H](C(=O)NCC(=O)N[C@H](C(=O)N1CCC[C@H]1C(=O)NCC(=O)N[C@H](C(=O)NCC(=O)N[C@H](C(=O)N1CCC[C@H]1C(=O)NCC(=O)N[C@@H](Cc1ccccc1)C(=O)NCC(=O)N[C@@H](Cc1ccccc1)C(=O)N1CCC[C@H]1C(=O)NCC(=O)N[C@@H](Cc1ccccc1)C(=O)NCC(=O)N[C@@H](Cc1ccccc1)C(=O)N1CCC[C@H]1C(=O)N1CCC(c2noc3cc(F)ccc23)CC1)C(C)C)C(C)C)C(C)C)C(C)C)C(C)C ({NH(2-F-phenyl)-CO}-GE(OcHex)GFPGVGVPGVGVPGVGVPGFGFPGFGFP-X1) | 21 | 46 | 10 | 10 | 1.25 (≈ 0.395 µM) | 1.25 (≈ 0.395 µM) | 22 | 1.5 (≈ 0.474 µM) | 10 | 24 | 22 | 44 | 43 | – | – | – | –
3 | COc1ccc(NC(=S)NCC(=O)N[C@@H](CCC(=O)OC2CCCCC2)C(=O)NCC(=O)N[C@@H](Cc2ccccc2)C(=O)N2CCC[C@H]2C(=O)NCC(=O)N[C@H](C(=O)NCC(=O)N[C@H](C(=O)N2CCC[C@H]2C(=O)NCC(=O)N[C@H](C(=O)NCC(=O)N[C@@H](Cc2ccccc2)C(=O)N2CCC[C@H]2C(=O)NCC(=O)N[C@@H](Cc2ccccc2)C(=O)NCC(=O)N[C@@H](Cc2ccccc2)C(=O)N2CCC[C@H]2C(=O)NCC(=O)N[C@H](C(=O)NCC(=O)N[C@H](C(=O)N2CCC[C@H]2C(=O)NCC(=O)N[C@H](C(=O)NCC(=O)N[C@@H](Cc2ccccc2)C(=O)N2CCC[C@H]2C(=O)N2CCN(c3cccc(Cl)c3Cl)CC2)C(C)C)C(C)C)C(C)C)C(C)C)C(C)C)C(C)C)cc1 ({Thiocarbamoyl(4-MeOPh)}-GE(OcHex)GFPGVGVPGVGFPGFGFPGVGVPGVGFP-{Piperazinyl(4-(2,3-Cl2Ph))}) | 13 | 42 | 10 | 10 | 2.75 (≈ 0.858 µM) | 2.75 (≈ 0.858 µM) | 14 | 3.25 (≈ 1.01 µM) | 10 | 15 | 15 | 38 | 37 | – | – | – | –
4 | COc1ccc(NC(=S)NCC(=O)N[C@@H](CCC(=O)OC2CCCCC2)C(=O)NCC(=O)N[C@@H](Cc2ccccc2)C(=O)N2CCC[C@H]2C(=O)NCC(=O)N[C@H](C(=O)NCC(=O)N[C@H](C(=O)N2CCC[C@H]2C(=O)NCC(=O)N[C@H](C(=O)NCC(=O)N[C@H](C(=O)N2CCC[C@H]2C(=O)NCC(=O)N[C@H](C(=O)NCC(=O)N[C@H](C(=O)N2CCC[C@H]2C(=O)NCC(=O)N[C@@H](Cc2ccccc2)C(=O)NCC(=O)N[C@@H](Cc2ccccc2)C(=O)N2CCC[C@H]2C(=O)NCC(=O)N[C@@H](Cc2ccccc2)C(=O)NCC(=O)N[C@@H](Cc2ccccc2)C(=O)N2CCC[C@H]2C(=O)N2CCC(c3noc4cc(F)ccc34)CC2)C(C)C)C(C)C)C(C)C)C(C)C)C(C)C)C(C)C)cc1 ({Thiocarbamoyl(4-MeOPh)}-GE(OcHex)GFPGVGVPGVGVPGVGVPGFGFPGFGFP-X1) | 14 | 43 | 10 | 10 | 2 (≈ 0.626 µM) | 2 (≈ 0.626 µM) | 15 | 2 (≈ 0.626 µM) | 10 | 17 | 16 | 39 | 38 | – | – | – | –
5 | CC(C)[C@H](NC(=O)CNC(=O)[C@@H]1CCCN1C(=O)[C@H](Cc1ccccc1)NC(=O)CNC(=O)[C@H](CCC(=O)OC1CCCCC1)NC(=O)CNC(=S)Nc1ccc(Cl)cc1)C(=O)NCC(=O)N[C@H](C(=O)N1CCC[C@H]1C(=O)NCC(=O)N[C@H](C(=O)NCC(=O)N[C@@H](Cc1ccccc1)C(=O)N1CCC[C@H]1C(=O)NCC(=O)N[C@@H](Cc1ccccc1)C(=O)NCC(=O)N[C@@H](Cc1ccccc1)C(=O)N1CCC[C@H]1C(=O)NCC(=O)N[C@H](C(=O)NCC(=O)N[C@H](C(=O)N1CCC[C@H]1C(=O)NCC(=O)N[C@H](C(=O)NCC(=O)N[C@@H](Cc1ccccc1)C(=O)N1CCC[C@H]1C(=O)N1CCN(c2cccc(Cl)c2Cl)CC1)C(C)C)C(C)C)C(C)C)C(C)C)C(C)C ({Thiocarbamoyl(N-4-ClPh)}-GE(OcHex)GFPGVGVPGVGFPGFGFPGVGVPGVGFP-{Piperazinyl(4-(2,3-Cl2Ph))}) | 16 | 44 | 10 | 10 | 2.5 (≈ 0.779 µM) | 2.5 (≈ 0.779 µM) | 16 | 3 (≈ 0.935 µM) | 10 | 19 | 18 | 40 | 39 | – | – | – | –
6 | O=C(CNC(=S)Nc1ccc(Cl)cc1)N[C@@H](Cc1ccccc1)C(=O)NCC(=O)N[C@@H](Cc1ccccc1)C(=O)N1CCC[C@H]1C(=O)N1CCC(c2noc3cc(F)ccc23)CC1 ({Thiocarbamoyl(N-4-ClPh)}-GFGFP-X1) | 36 | 39 | – | – | 6 (≈ 6.7 µM) | 4.5 (≈ 5.03 µM) | 32 | 5.75 (≈ 6.42 µM) | – | 35 | 34 | 36 | 32 | 5.75 (≈ 6.42 µM) | 6.25 (≈ 6.98 µM) | 4.5 (≈ 5.03 µM) | 6 (≈ 6.7 µM)
7 | O=C(CNC(=S)Nc1ccc(Cl)cc1)N[C@@H](Cc1ccccc1)C(=O)NCC(=O)N[C@@H](Cc1ccccc1)C(=O)N1CCC[C@H]1C(=O)N1CCN(c2cccc(Cl)c2Cl)CC1 ({Thiocarbamoyl(N-4-ClPh)}-GFGFP-{Piperazinyl(4-(2,3-Cl2Ph))}) | 33 | 34 | – | – | 6.5 (≈ 7.17 µM) | 5 (≈ 5.52 µM) | 30 | 6.25 (≈ 6.9 µM) | – | 32 | 32 | 31 | 30 | 6.25 (≈ 6.9 µM) | 6.75 (≈ 7.45 µM) | 5 (≈ 5.52 µM) | 6.75 (≈ 7.45 µM)
8 | CC(C)[C@H](NC(=O)CNC(=S)Nc1ccc(Cl)cc1)C(=O)NCC(=O)N[C@H](C(=O)N1CCC[C@H]1C(=O)N1CCC(c2noc3cc(F)ccc23)CC1)C(C)C ({Thiocarbamoyl(N-4-ClPh)}-GVGVP-X1) | 32 | 34 | – | – | 6.75 (≈ 8.44 µM) | 6 (≈ 7.51 µM) | 28 | 8 (≈ 10 µM) | – | 31 | 30 | 31 | 30 | 8 (≈ 10 µM) | 8 (≈ 10 µM) | 6.5 (≈ 8.13 µM) | 8.75 (≈ 10.9 µM)
9 | CC(C)[C@H](NC(=O)CNC(=S)Nc1ccc(Cl)cc1)C(=O)NCC(=O)N[C@H](C(=O)N1CCC[C@H]1C(=O)N1CCN(c2cccc(Cl)c2Cl)CC1)C(C)C ({Thiocarbamoyl(N-4-ClPh)}-GVGVP-{Piperazinyl(4-(2,3-Cl2Ph))}) | 31 | 32 | – | – | 7.75 (≈ 9.56 µM) | 6.75 (≈ 8.33 µM) | 26 | 8.75 (≈ 10.8 µM) | – | 29 | 24 | 29 | 24 | 9 (≈ 11.1 µM) | 8.75 (≈ 10.8 µM) | 7 (≈ 8.64 µM) | 9.5 (≈ 11.7 µM)
